Data from ChEMBL document CHEMBL4385618, “Exploring small molecules with pan-genotypic inhibitory activities against hepatitis C virus NS3/4A serine protease” (Bioorg Med Chem Lett, 2019).
Active and inactive are the calls of the source. The rule behind the calls is not given here.

Columns and labels:
[1] = tested on: Hepatitis C virus serine protease, NS3/NS4A (Hepatitis C virus), D2K2A8+A3EZI9 [R155K]; assay: (§1) Inhibition of recombinant full length His-tagged HCV genotype 1b NS3/4A (1027 to 1657 residues) protease R155K (NS3) mutant expressed in Escherichia coli rosetta (DE3) cells using Ac-DE-Dap(QXL520)-EE-Abu-Psi-[COO]AS-C(5-FAMsp)-NH2 as substrate preincubated up to 10 mins followed by substrate addition and measured for 10 mins by fluorescence-based microplate reader analysis; conditions: Hepatitis C virus subtype 1b
Summary of the method: (§2)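 IC50 values come from a fluorescence-based enzymatic assay, with dose-response curves fitted to a three-parameter Hill equation. The mutants were genotype 1b NS3/4A.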

[2] = (§3) Inhibition of recombinant HCV genotype 3a NS3/4A protease using Ac-DE-Dap(QXL520)-EE-Abu-Psi-[COO]AS-C(5-FAMsp)-NH2 as substrate preincubated up to 10 mins followed by substrate addition and measured for 10 mins by fluorescence-based microplate reader analysis; set-up: species or system Hepatitis C virus subtype 3a
Summary of the method: (§4)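 IC50 came from the fluorescence-based enzymatic assay by fitting the inhibition curve to the three-parameter Hill equation.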

[3] = as §1, with “recombinant wild type” for “recombinant”, “NS3” for “NS3/4A”, “1657 residues)/4A (1658 to 1711” for “1657”, “protease” for “protease R155K (NS3) mutant”; set-up: species or system Hepatitis C virus subtype 1b; summary of the method: as §4
[4] = tested on: Hepatitis C virus subtype 2a; assay: Inhibition of recombinant HCV genotype 2a NS3/4A protease using Ac-DE-Dap(QXL520)-EE-Abu-Psi-[COO]AS-C(5-FAMsp)-NH2 as substrate preincubated up to 10 mins followed by substrate addition and measured for 10 mins by fluorescence-based microplate reader analysis; summary of the method: as §4
[5] = tested on: Hepatitis C virus genotype 4; assay: Inhibition of recombinant HCV genotype 4 NS3/4A protease using Ac-DE-Dap(QXL520)-EE-Abu-Psi-[COO]AS-C(5-FAMsp)-NH2 as substrate preincubated up to 10 mins followed by substrate addition and measured for 10 mins by fluorescence-based microplate reader analysis; summary of the method: as §4
[6] = tested on: Hepatitis C virus subtype 1a; assay: Inhibition of recombinant HCV genotype 1a NS3/4A protease using Ac-DE-Dap(QXL520)-EE-Abu-Psi-[COO]AS-C(5-FAMsp)-NH2 as substrate preincubated up to 10 mins followed by substrate addition and measured for 10 mins by fluorescence-based microplate reader analysis; summary of the method: as §4
[7] = tested on: Hepatitis C virus subtype 3a; assay: as §3; summary of the method: as §4
[8] = tested on: Hepatitis C virus serine protease, NS3/NS4A (Hepatitis C virus), D2K2A8+A3EZI9 [V36M]; assay: as §1, with “V36M” for “R155K”; conditions: Hepatitis C virus subtype 1b; summary of the method: as §2
[9] = tested on: Hepatitis C virus serine protease, NS3/NS4A (Hepatitis C virus), D2K2A8+A3EZI9 [A156S]; assay: as §1, with “A156S” for “R155K”; conditions: Hepatitis C virus subtype 1b; summary of the method: as §2
[10] = Binding affinity to recombinant full length His-tagged HCV genotype 1b NS3 (1027 to 1657 residues)/4A (1658 to 1711 residues) protease expressed in Escherichia coli rosetta (DE3) cells assessed as dissociation constant by SPR analysis; set-up: species or system Hepatitis C virus subtype 1b

Row | IC50 [3] | SMILES | inhibition [1] | IC50 [2] | inhibition [4] | inhibition [5] | inhibition [6] | other results
1 | 5 to 10 µM | Cc1ccc(S(=O)(=O)Nc2ccccc2C(=O)Nc2nc3c(ccc4ccccc43)s2)cc1 |  |  |  |  |  | 
2 |  | Cc1cc(NC(=O)Cc2csc(NS(=O)(=O)c3ccccc3)n2)ccc1Br |  |  |  |  |  | inhibition [7]: inactive
3 | 5 to 10 µM | CSc1cccc(NC(=O)Cc2csc(NS(=O)(=O)c3ccccc3)n2)c1 |  |  |  |  |  | 
4 | 2 to 5 µM | Cc1ccc(S(=O)(=O)Nc2ccccc2C(=O)Nc2nc3ccc4ccccc4c3s2)cc1 |  |  |  |  |  | 
5 | 10 to 100 µM | CSc1cccc2sc(NC(=O)c3ccccc3NS(=O)(=O)c3ccc(C)cc3)nc12 |  |  |  |  |  | Kd [10]: > 200 µM
6 | 2 to 5 µM | Cc1ccc(S(=O)(=O)Nc2ccccc2C(=O)Nc2nc3ccc4sc(C)nc4c3s2)cc1 |  |  |  |  |  | 
7 | 2 to 5 µM | Cc1ccc(S(=O)(=O)Nc2ccccc2C(=O)Nc2nc3c(C)cc(C)cc3s2)cc1 |  |  |  |  |  | 
8 | 10 to 100 µM | Cc1ccc(S(=O)(=O)Nc2ccccc2C(=O)Nc2nc3c(Br)cccc3s2)cc1 |  |  |  |  |  | Kd [10]: > 200 µM
9 | 5 to 10 µM | Cc1c(Cl)cccc1NC(=O)Cc1csc(NS(=O)(=O)c2ccccc2)n1 |  |  |  |  |  | 

Row | SMILES | IC50 [3] | inhibition [1] | IC50 [2] | inhibition [4] | inhibition [5] | inhibition [6] | other results
10 | Cc1ccc(S(=O)(=O)Nc2ccccc2C(=O)Nc2nc3c(cc4c5c(cccc53)CC4)s2)cc1 | 2 to 5 µM | inactive | 14 to 33 µM | Active | Active | Active | 
11 | Cc1ccc(S(=O)(=O)Nc2ccccc2C(=O)Nc2nc(-c3cc(Cl)ccc3Cl)cs2)cc1 | < 2 µM | inactive | 14 to 33 µM | Active | Active | Active | 
12 | Cc1ccc(S(=O)(=O)Nc2ccccc2C(=O)Nc2nc3c(Cl)ccc(Cl)c3s2)cc1 | 1.6 µM | Active | 14 to 33 µM | Active | Active | Active | inhibition [8]: Active; inhibition [9]: Active
13 | Cc1ccc(S(=O)(=O)Nc2ccccc2C(=O)Nc2nc3c(C)ccc(Cl)c3s2)cc1 | 5 to 10 µM | inactive | 14 to 33 µM | Active | Active | Active | 
